Screening results (PubChem)
Shown are actives, neighbours in structure and some others; about 5.9% of the full set was active somewhere.
HUVEC inhibit = inhibitors of human endothelial cell proliferation; HUVEC proliferation, CellTiter-Glo luminescence, 72 h; active compounds read low; viability, % at 10 µM (by protocol); actives 1.1% (n = 86,000);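 active means viability at or below 30%; inactive means viability above 30%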;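 further: 100% = median luminescence of DMSO-only cell control wells on each plate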
MT1-MMP txn act = activates MT1-MMP transcription; activation factor at 10 µM; actives 0.16% (n = 86,000); HT1080 MT1-MMP promoter luciferase reporter, luminescence, overnight; active compounds read high;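 active means activation factor of at least 2 for MT1-MMP transcription at 10 µM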
Jurkat tox 60K = cytotoxicity toward Jurkat cells. Jurkat E6.1 viability, ATP luminescence, 48 h. inhibition, % at 4 µM. actives 1.2% (n = 56,000). AID 463;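 active means inhibition above the mean inhibition of all tested compounds plus 3 SD, cut at about 28% in these data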
Fibroblast inh = blocks proliferation of human lung fibroblasts. LL 47 human lung fibroblast viability, ATP luminescence; active compounds read low. viability, % at 10 µM. actives 1.1% (n = 85,000). AID 719;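 active means viability at or below 50% in the single dose screen; inactive means viability above 50%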;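 further: compound exposure lasted 72 h before the ATP readout; 100% = median luminescence of untreated cell-only wells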
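Assay system: human lung fibroblast line LL 47, low passage. Input: 1,150 fibroblasts seeded per well. Times: overnight cell rest, 72 h compound treatment at 37 °C. Evaluation: % viability of median cell-only signal. Technique: luminescent ATP detection, CellTiter-Glo. Control set: cell-only wells, no compound.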
Pyk2 oligo antag = antagonists of human Pyk2 oligomerization | Q293 cells, Pyk2 FERM NanoBiT luminescence; active compounds read low | z-score (the deposit names both 25 µM and 10 µM) | actives 0.83% (n = 99,000);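 active means Z-score of -3 or lower, scaled per plate to the spread of control and sample wells; inactive means z-score above -3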;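 further: negative z-score means lost luminescence so less FERM oligomerization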
Target sequence (Q14289 whole entry, looked up): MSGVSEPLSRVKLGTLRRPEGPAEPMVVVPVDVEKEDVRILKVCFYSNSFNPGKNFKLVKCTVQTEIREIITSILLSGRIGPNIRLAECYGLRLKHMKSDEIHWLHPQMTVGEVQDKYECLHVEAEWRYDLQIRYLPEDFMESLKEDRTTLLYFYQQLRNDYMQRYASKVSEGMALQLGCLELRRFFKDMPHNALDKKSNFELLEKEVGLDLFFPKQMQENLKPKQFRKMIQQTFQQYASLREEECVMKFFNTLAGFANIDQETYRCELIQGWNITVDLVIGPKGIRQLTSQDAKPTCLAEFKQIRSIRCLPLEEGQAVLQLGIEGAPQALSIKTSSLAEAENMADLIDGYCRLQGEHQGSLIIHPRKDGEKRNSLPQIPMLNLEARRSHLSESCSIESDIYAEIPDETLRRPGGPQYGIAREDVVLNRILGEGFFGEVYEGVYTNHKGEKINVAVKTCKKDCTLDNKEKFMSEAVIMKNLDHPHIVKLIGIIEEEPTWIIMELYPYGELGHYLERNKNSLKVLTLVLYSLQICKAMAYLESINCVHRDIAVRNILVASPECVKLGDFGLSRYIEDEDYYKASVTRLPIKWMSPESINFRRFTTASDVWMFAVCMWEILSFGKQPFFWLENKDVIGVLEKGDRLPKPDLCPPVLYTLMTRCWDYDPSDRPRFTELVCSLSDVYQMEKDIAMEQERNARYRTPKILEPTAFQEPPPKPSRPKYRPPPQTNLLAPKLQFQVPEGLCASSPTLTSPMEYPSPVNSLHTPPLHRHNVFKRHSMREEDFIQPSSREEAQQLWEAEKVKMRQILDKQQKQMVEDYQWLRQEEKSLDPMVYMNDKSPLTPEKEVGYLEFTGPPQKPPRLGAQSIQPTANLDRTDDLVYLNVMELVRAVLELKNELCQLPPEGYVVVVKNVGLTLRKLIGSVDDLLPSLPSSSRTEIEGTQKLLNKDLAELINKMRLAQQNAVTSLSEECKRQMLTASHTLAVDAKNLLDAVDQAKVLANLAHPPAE
H69AR inhibit = growth inhibitors of human H69AR lung tumor cells; H69AR lung tumor viability, ATP luminescence, 72 h; active compounds read low; viability, % at 10 µM; actives 6% (n = 85,000); AID 598;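 active means viability at or below 40%; inactive means viability above 40%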;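 further: multidrug resistant small cell line overexpressing MRP-1 efflux transporter; 100% = mean luminescence of untreated control wells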
An asterisk follows results filed as active.

`Cc1cccc(N(C)c2cc(C)nc3nc(C)nn23)c1` gave HUVEC inhibit 101.7, MT1-MMP txn act 1.1, Jurkat tox 60K 8.8, Fibroblast inh 95.1 and H69AR inhibit 23.2*.
For COc1cccc(C(=O)Nc2nnc(-c3ccc(F)cc3)o2)c1 the results were HUVEC inhibit 55.8, Jurkat tox 60K 1.9, Fibroblast inh 91.3 and H69AR inhibit 36.7*.
`CCC(C(=O)O/N=C(\N)c1cccc(C)c1)c1ccccc1` (centres undefined) gave HUVEC inhibit 89.4, MT1-MMP txn act 1.1, Fibroblast inh 81.7, Pyk2 oligo antag -0.57 and H69AR inhibit 7.9*.
For CCc1cccc(NC(=O)CN(c2ccc(OC)cc2)S(=O)(=O)c2c(C)n[nH]c2C)c1 the results were HUVEC inhibit 78.3, MT1-MMP txn act 1.2, Jurkat tox 60K -3.0, Fibroblast inh 91.3, Pyk2 oligo antag -3.16* and H69AR inhibit 79.5.
`CCn1c(SCC(=O)N2CCOCC2)nc2oc3c(Cl)cc(Cl)cc3c(=O)c2c1=O` gave HUVEC inhibit 87.6, MT1-MMP txn act 1.1, Jurkat tox 60K 3.0, Fibroblast inh 87.4 and H69AR inhibit 14.0*.
Nc1c(S(=O)(=O)c2cccc(Cl)c2)c2nc3ccccc3nc2n1/N=C/c1ccc(O)c(O)c1 was read as HUVEC inhibit 6.0*, MT1-MMP txn act 0.8, Jurkat tox 60K 5.9, Fibroblast inh 13.7* and H69AR inhibit 1.3*.
`CCCCn1c(CN2CCN(c3cccc(Cl)c3)CC2)nc2c1c(=O)[nH]c(=O)n2C` gave HUVEC inhibit 50.5, MT1-MMP txn act 0.7, Jurkat tox 60K 80.5*, Fibroblast inh 49.4*, Pyk2 oligo antag -0.11 and H69AR inhibit 19.4*.
CC(c1ccco1)N(C(=O)C12CC3CC(CC(C)(C3)C1)C2)c1ccccn1 (centres undefined) was read as HUVEC inhibit 112.8, MT1-MMP txn act 1.2, Fibroblast inh 98.2, Pyk2 oligo antag -0.62 and H69AR inhibit 93.0.
`Cc1cc(C)n(CC(O)COc2ccccc2)n1` (centres undefined) gave HUVEC inhibit 99.5, MT1-MMP txn act 1, Fibroblast inh 97.5, Pyk2 oligo antag -0.1 and H69AR inhibit 98.1.
COc1ccccc1Nc1nc(N)nc(-c2cc3ccccc3o2)n1 was read as HUVEC inhibit 93.9, MT1-MMP txn act 1.2, Jurkat tox 60K 1.5, Fibroblast inh 104.3, Pyk2 oligo antag -2.32 and H69AR inhibit 10.4*.
O=c1oc2ccccc2n1CSc1nc2ccccc2s1 was read as HUVEC inhibit 78.4, MT1-MMP txn act 2.1*, Jurkat tox 60K -1.3, Fibroblast inh 92.7, Pyk2 oligo antag 0.2 and H69AR inhibit 95.4.
For Cc1cc(-c2ccccc2)nc(N2CCC(C(=O)NCC3CCCCC3)CC2)n1 the results were HUVEC inhibit 68.0, MT1-MMP txn act 1.3, Fibroblast inh 96.3 and H69AR inhibit 99.1.
`Cc1cc(C(=O)OCn2nnc3ccccc3c2=O)c(C)n1-c1ccccc1` gave HUVEC inhibit 99.0, MT1-MMP txn act 1.4, Jurkat tox 60K 1.9, Fibroblast inh 92.8, Pyk2 oligo antag -3.72* and H69AR inhibit 85.1.
CCOC(=O)CSc1ncnc2c1cnn2-c1ccccc1 was read as HUVEC inhibit 82.4, MT1-MMP txn act 1, Jurkat tox 60K -1.7, Fibroblast inh 99.6, Pyk2 oligo antag 0.85 and H69AR inhibit 92.9.
Screening O=C(Nc1ccccc1C(=O)NCc1ccc(Cl)cc1)c1ccco1 returned HUVEC inhibit 74.7, MT1-MMP txn act 1.3, Jurkat tox 60K -5.6, Fibroblast inh 91.9, Pyk2 oligo antag -1.98 and H69AR inhibit 69.5.
Cc1[nH]n(-c2ccccc2)c(=S)c1C=Nc1cccc([N+](=O)[O-])c1 was read as Pyk2 oligo antag 0.05.
O=C(CC1(O)C(=O)N(Cc2ccc3c(c2)OCO3)c2ccccc21)c1ccccc1 (centres undefined) was read as HUVEC inhibit 84.4, MT1-MMP txn act 1, Jurkat tox 60K -5.6, Pyk2 oligo antag -0.77 and H69AR inhibit 13.7*.
For Cc1ccc(CNC(=O)c2oc3ccc(S(=O)(=O)N4CCOCC4)cc3c2C)cc1 the results were HUVEC inhibit 84.8, MT1-MMP txn act 1.2, Fibroblast inh 96.5, Pyk2 oligo antag -0.98 and H69AR inhibit 31.1*.
For Cc1ccc2nc(/C(C#N)=C/c3cn[nH]c3-c3ccc(F)cc3)[nH]c2c1 the results were HUVEC inhibit 59.2, MT1-MMP txn act 1.1, Fibroblast inh 86.6, Pyk2 oligo antag -1.6 and H69AR inhibit 14.0*.
Screening Cn1c(=O)c(=O)n(C)c2cc(S(=O)(=O)N3CCN(c4cccc(C(F)(F)F)c4)CC3)ccc21 returned HUVEC inhibit 68.0, MT1-MMP txn act 1, Jurkat tox 60K -13.0, Fibroblast inh 94.8, Pyk2 oligo antag 0.58 and H69AR inhibit 84.2.
`C=CCC(Nc1ccccc1)C12C=CC(O1)C(C(=O)OC)=C2C(=O)OC` (centres undefined) gave HUVEC inhibit 45.4, MT1-MMP txn act 1.2, Fibroblast inh 3.1*, Pyk2 oligo antag -1.15 and H69AR inhibit 1.0*.
`COc1cc(NC(=O)C2CCCN(S(=O)(=O)c3cccc4nsnc34)C2)cc(OC)c1` (centres undefined) gave MT1-MMP txn act 1.1, Jurkat tox 60K -4.4 and Pyk2 oligo antag 0.61.
For COC(=O)C1=C(C)N(c2ccc(Cl)c(Cl)c2)C(=O)C1 the results were HUVEC inhibit 75.0, MT1-MMP txn act 1.2, Jurkat tox 60K 63.7*, Fibroblast inh 65.6, Pyk2 oligo antag -0.54 and H69AR inhibit 42.5.
COc1ccc(CNC(=O)Nc2ccc(C)cc2)cc1 was read as HUVEC inhibit 100.5, MT1-MMP txn act 1.5, Jurkat tox 60K -5.4, Fibroblast inh 108.2, Pyk2 oligo antag 1.06 and H69AR inhibit 98.2.
COc1c2c(nc3ccccc13)OC(C(C)(O)CO)C2 (centres undefined) was read as HUVEC inhibit 92.7, MT1-MMP txn act 1.1, Fibroblast inh 107.4, Pyk2 oligo antag 0.3 and H69AR inhibit 82.0.
For COC(=O)c1nnn(-c2nonc2N)c1CN1CCc2ccccc21 the results were HUVEC inhibit 64.1, MT1-MMP txn act 1.3, Jurkat tox 60K 0.2, Fibroblast inh 99.7, Pyk2 oligo antag 0.4 and H69AR inhibit 27.6*.
`COc1ccc(-c2nc(NC(=O)C3CCN(c4nc5ccccc5o4)CC3)sc2C)cc1` gave HUVEC inhibit 59.4, MT1-MMP txn act 0.9, Jurkat tox 60K 18.2, Fibroblast inh 85.6, Pyk2 oligo antag -0.06 and H69AR inhibit 31.9*.
For CC(=O)c1cnc2c(-c3ccc(Cl)cc3)c(C)nn2c1C the results were HUVEC inhibit 27.8*, MT1-MMP txn act 1.1, Fibroblast inh 82.7, Pyk2 oligo antag 0.62 and H69AR inhibit 84.4.
Screening COc1ccccc1NC(=O)CN1CCN(CC(=O)Nc2ccc3c(c2)OCO3)CC1 returned HUVEC inhibit 94.1, MT1-MMP txn act 1.1, Jurkat tox 60K 4.3, Fibroblast inh 102.7, Pyk2 oligo antag 0.71 and H69AR inhibit 9.8*.
For Cc1cccc(OCCCCc2c(C)n[nH]c2C)c1C the results were HUVEC inhibit 92.5, MT1-MMP txn act 1, Jurkat tox 60K 8.3, Fibroblast inh 95.3, Pyk2 oligo antag -0.82 and H69AR inhibit 95.8.
`CN(C)c1ccc(C(=O)n2nnc3ccccc32)cc1` gave HUVEC inhibit 80.0, MT1-MMP txn act 1.2, Fibroblast inh 99.9, Pyk2 oligo antag 1.64 and H69AR inhibit 84.3.
